Test results as given in publication PMC2577561 (Bioorganic & medicinal chemistry, 2008).
pIC50: −log10 of the molar value. “And” between values parts separate entries of the source, which are not always exact repeats. Equal values may be shown once.

Experiments:
[1] = tested on: cholera toxin-induced intestinal fluid secretion; conditions: in vivo; cited from earlier work
[2] = tested on: CFTR; conditions: read-out: IC50, block of CFTR chloride conductance; full block; cited from earlier work
[3] = cited from earlier work
[4] = Solubility in phosphate buffered saline by LC/MS; format: physicochemical; conditions: for Increase of water solubility compared with CFTRinh-172: in saline
In short: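 Saturated solution made by adding DMSO stock to phosphate buffered saline (final DMSO 2%). Sonicated 5 min at 25 °C, shaken 1 h at room temperature, then centrifuged at 15 000 rpm for 1 h. Supernatant quantified by LC/MS peak area against per-compound standard curves (1–15 or 1–100 μM, linear r > 0.998).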

[5] = tested on: FRT cells; assay: Cytotoxicity, crystal violet staining; format: cell-based; conditions: 50 μM, 48 h, crystal violet staining vs vehicle-treated cultures
In short: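 Confluent FRT monolayers exposed to test compound for 2 days, washed 3 times, fixed for 30 min and stained with 0.5% crystal violet for 10 min. Dye extracted in Sorenson's buffer (0.1 M sodium citrate, 50% ethanol, pH 4.2) and read at 650 nm absorbance. Percent staining from 8 wells per test, referenced to cell-free blanks and vehicle-treated cells.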

[6] = tested on: MDCK cell model; conditions: cited from earlier work
[7] = target: human wildtype CFTR (Homo sapiens, UniProt P13569); assay: Short-circuit current measurement of CFTR inhibition; format: cell-based; conditions: for CFTR inhibition activity (in words): short-circuit current, statements in running text; for IC50 (μM) / IC50: FRT cells expressing human wildtype CFTR; for IC50: IC50 (μM)
In short: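 FRT cells stably expressing human wildtype CFTR, grown on 1 cm2 filters to >1,000 Ω.cm2. Basolateral membrane permeabilized with amphotericin B (250 μg/ml, 30 min). Basolateral buffer in mM: 130 NaCl, 10 Na-HEPES, 10 glucose, pH 7.3. Apical side had 65 mM NaCl swapped for gluconate, giving a Cl− gradient. 37 °C, 95% O2/5% CO2. CFTR activated with 100 μM CPT-cAMP, then inhibitor added at stepped concentrations. Voltage-clamped apical current recorded; IC50 fitted.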

[8] = Table 1, variations in Rings A and C
[9] = Table 2, variations in Ring B and Linkers 1 and 2

Sequence of human wildtype CFTR (P13569 whole entry): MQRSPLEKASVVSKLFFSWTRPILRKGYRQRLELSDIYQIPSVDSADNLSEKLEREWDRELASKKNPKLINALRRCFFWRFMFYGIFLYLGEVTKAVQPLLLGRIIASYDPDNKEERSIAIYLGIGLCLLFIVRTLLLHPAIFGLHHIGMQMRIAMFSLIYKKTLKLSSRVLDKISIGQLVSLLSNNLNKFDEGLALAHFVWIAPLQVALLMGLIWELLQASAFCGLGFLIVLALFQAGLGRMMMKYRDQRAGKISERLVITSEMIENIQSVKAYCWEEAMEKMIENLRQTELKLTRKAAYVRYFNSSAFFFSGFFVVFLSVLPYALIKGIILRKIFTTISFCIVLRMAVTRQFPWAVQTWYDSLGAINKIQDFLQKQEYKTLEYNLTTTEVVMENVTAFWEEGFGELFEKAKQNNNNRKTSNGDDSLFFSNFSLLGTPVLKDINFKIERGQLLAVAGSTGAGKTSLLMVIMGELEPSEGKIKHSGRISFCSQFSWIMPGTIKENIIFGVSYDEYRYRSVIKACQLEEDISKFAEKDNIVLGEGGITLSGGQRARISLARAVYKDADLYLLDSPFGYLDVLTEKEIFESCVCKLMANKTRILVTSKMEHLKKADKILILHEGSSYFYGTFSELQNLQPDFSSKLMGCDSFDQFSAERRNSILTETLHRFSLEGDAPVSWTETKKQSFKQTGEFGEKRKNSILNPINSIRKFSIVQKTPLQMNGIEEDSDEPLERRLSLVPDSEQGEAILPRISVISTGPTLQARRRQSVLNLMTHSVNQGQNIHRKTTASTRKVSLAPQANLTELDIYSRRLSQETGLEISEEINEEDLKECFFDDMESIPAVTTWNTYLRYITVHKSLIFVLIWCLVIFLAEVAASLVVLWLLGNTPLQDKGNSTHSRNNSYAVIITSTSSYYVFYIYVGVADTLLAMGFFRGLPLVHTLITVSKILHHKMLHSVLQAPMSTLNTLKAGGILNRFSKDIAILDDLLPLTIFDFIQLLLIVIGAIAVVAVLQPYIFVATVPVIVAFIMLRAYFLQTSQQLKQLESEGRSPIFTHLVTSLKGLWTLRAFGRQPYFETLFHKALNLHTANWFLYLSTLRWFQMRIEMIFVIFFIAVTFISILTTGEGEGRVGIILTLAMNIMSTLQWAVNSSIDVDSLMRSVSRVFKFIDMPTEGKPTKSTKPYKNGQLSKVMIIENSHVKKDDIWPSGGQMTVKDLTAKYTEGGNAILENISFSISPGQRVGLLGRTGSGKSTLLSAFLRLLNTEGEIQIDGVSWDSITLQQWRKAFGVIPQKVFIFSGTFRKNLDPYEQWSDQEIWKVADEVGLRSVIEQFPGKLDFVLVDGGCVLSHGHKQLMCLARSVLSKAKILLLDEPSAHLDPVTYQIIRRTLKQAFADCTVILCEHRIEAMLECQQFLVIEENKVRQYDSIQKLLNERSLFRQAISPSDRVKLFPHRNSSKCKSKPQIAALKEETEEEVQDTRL

SMILES: O=C(O)c1ccc(/C=C2\SC(=S)N(c3cccc(C(F)(F)F)c3)C2=O)cc1 [Compound 5, 4-[[4-Oxo-2-thioxo-3-[3-(trifluoromethyl)phenyl]-5-thiazolidinylidene]methyl]benzoic acid]
- Cholera toxin-induced intestinal fluid secretion [1]: efficacy in reducing cholera toxin-induced intestinal fluid secretion
- pIC50 [2]: > 6.30
- Excretion and metabolism (in words) [3]: renal excretion with minimal metabolism
- Toxicity (in words) [3]: low toxicity

SMILES: O=C1/C(=C/c2ccc(-c3nn[nH]n3)cc2)SC(=S)N1c1cccc(C(F)(F)F)c1 [Compound 6, 5-[[4-(2H-Tetrazol-5-yl)phenyl]methylene]-2-thioxo-3-[3-(trifluoromethyl)phenyl]-4-thiazolidinone]
- Increase of water solubility compared with CFTRinh-172 ([4]; listed as Tetrazolo-172): > 10 fold and 11 fold
- % Cell viability [5]: reduced
- Prevention of cyst formation [6]: substantially better than by CFTRinh-172

SMILES: O=C(O)c1ccc(/C=C2\SC(=S)N(c3ccc(F)c(C(F)(F)F)c3)C2=O)cc1 [Compound 8]
- CFTR inhibition activity (in words) [7]: intermediate activity

SMILES: O=C(O)c1cccc(/C=C2\SC(=S)N(c3ccc(F)c(C(F)(F)F)c3)C2=O)c1 [Compound 11]
- CFTR inhibition activity (in words) [7]: intermediate activity

SMILES: Cc1cccc(N2C(=O)/C(=C/c3ccc(C(=O)O)cc3)SC2=S)c1 [Compound 12]
- CFTR inhibition activity (in words) [7]: less active

SMILES: O=C1/C(=C/c2cc(Br)c(O)c(Br)c2)SC(=S)N1c1cccc(C(F)(F)F)c1 [Compound 14]
- CFTR inhibition activity (in words) [7]: modest inhibition activity

SMILES: O=C1/C(=C/c2cc(Br)c(O)c(Br)c2O)SC(=S)N1c1cccc(C(F)(F)F)c1 [Compound 15]
- CFTR inhibition activity (in words) [7]: modest inhibition activity

SMILES: Cc1c(N2C(=O)/C(=C/c3ccc(C(=O)O)cc3)SC2=S)cccc1C(F)(F)F [Compound 18, 4-[[4-Oxo-2-thioxo-3-[2-methyl-3-(trifluoromethyl)phenyl]-5-thiazolidinylidene]methyl] benzoic acid]
- % Cell viability [5]: reduced

SMILES: O=C(O)c1ccc(/C=C2\SC(=S)N(c3ccc(Cl)c(C(F)(F)F)c3)C2=O)cc1 [Compound 24]
- CFTR inhibition activity (in words) [7]: greatly reduced activity

SMILES: O=C(O)c1ccc(/C=C2\SC(=S)N(c3cc(C(F)(F)F)ccc3Cl)C2=O)cc1 [Compound 30]
- CFTR inhibition activity (in words) [7]: greatly reduced activity

SMILES: O=C(O)COc1cccc(/C=C2\SC(=S)N(c3cccc(C(F)(F)F)c3)C2=O)c1 [Compound 36]
- CFTR inhibition activity (in words) [7]: substantially reduced CFTR inhibition

SMILES: O=C1/C(=C/c2ccc(O)c(O)c2)SC(=S)N1c1cccc(C(F)(F)F)c1 [Compound 38]
- IC50 (μM) [7, 8]: Inactive

SMILES: COc1c(Br)cc(/C=C2\SC(=S)N(c3cccc(C(F)(F)F)c3)C2=O)c(O)c1Br [Compound 39]
- IC50 (μM) [7, 8]: Inactive

SMILES: COc1cc(Br)ccc1/C=C1\SC(=S)N(c2cccc(C(F)(F)F)c2)C1=O [Compound 40]
- IC50 (μM) [7, 8]: Inactive

SMILES: COc1ccc(/C=C2\SC(=S)N(c3cccc(C(F)(F)F)c3)C2=O)cc1 [Compound 41]
- IC50 (μM) [7, 8]: Inactive

SMILES: NC(=O)c1ccc(/C=C2\SC(=S)N(c3cccc(C(F)(F)F)c3)C2=O)cc1 [Compound 42]
- IC50 (μM) [7, 8]: Inactive

SMILES: O=C(NCCO)c1ccc(/C=C2\SC(=S)N(c3cccc(C(F)(F)F)c3)C2=O)cc1 [Compound 43]
- IC50 (μM) [7, 8]: Inactive

SMILES: NCCNC(=O)c1ccc(/C=C2\SC(=S)N(c3cccc(C(F)(F)F)c3)C2=O)cc1 [Compound 44]
- IC50 (μM) [7, 8]: Inactive

SMILES: CCOC(=O)c1ccc(/C=C2\SC(=S)N(c3cccc(C(F)(F)F)c3)C2=O)cc1 [Compound 45]
- IC50 (μM) [7, 8]: Inactive

SMILES: CC(=O)OCOC(=O)c1ccc(/C=C2\SC(=S)N(c3cccc(C(F)(F)F)c3)C2=O)cc1 [Compound 46]
- IC50 (μM) [7, 8]: Inactive

SMILES: O=C(O)c1ccc(/C=C2\SC(=S)N(Cc3cccc(C(F)(F)F)c3)C2=O)cc1 [Compound 47, 4-[[4-Oxo-2-thioxo-3-[(3-(trifluoromethyl)phenyl)methyl]-5-thiazolidinylidene]methyl] benzoic acid]
- IC50 (μM) [7, 9]: Inactive

SMILES: O=C(O)c1ccc(/C=C2\SC(=O)N(c3cccc(C(F)(F)F)c3)C2=O)cc1 [Compound 48, 4-[[3-[3-(trifluoromethyl)phenyl]-2,4-dioxo-5-thiazolidinylidene]methyl]benzoic acid]
- Increase of water solubility compared with CFTRinh-172 [4]: ~ 25 fold
- Reduction of CFTR inhibition potency compared with CFTRinh-172 ([7]; short-circuit current assays): 3.6 fold

SMILES: O=C(O)c1ccc(NC2=C(Cl)C(=O)N(c3cccc(C(F)(F)F)c3)C2=O)cc1 [Compound 50]
- CFTR inhibition activity (in words) [7]: weak activity

SMILES: O=C(O)c1ccc(SC2CC(=O)N(c3cccc(C(F)(F)F)c3)C2=O)cc1 (stereo not drawn) [Compound 51, 4-[[2,5-dioxo-1-[3-(trifluoromethyl)phenyl]-3-pyrrolidinyl]thio]-benzoic acid]
- CFTR inhibition activity (in words) [7]: moderate activity

SMILES: O=C(O)c1ccc(NC(=S)C2SC(=S)N(c3cccc(C(F)(F)F)c3)C2=O)cc1 (stereo not drawn) [Compound 52, 4-Oxo-[(3-trifluoromethyl)phenyl]-2-thioxo-N-[4-(carboxy)phenyl]-5-thiazolidinethio carboxamide]
- Water solubility (in words) [4]: highly water soluble

SMILES: O=C(O)c1ccc(NC(=S)C2SC(=S)N(c3cccc(C(F)(F)F)c3)C2=O)cc1O (stereo not drawn) [Compound 53, 4-Oxo-[(3-trifluoromethyl)phenyl]-2-thioxo-N-[(4-carboxy-3-hydroxy)phenyl]-5-thiazolidinethiocarboxamide]
- Water solubility (in words) [4]: highly water soluble
- IC50 [7, 9]: 11 µM

SMILES: O=C1C(C(=S)Nc2ccc(S(=O)(=O)O)cc2)SC(=S)N1c1cccc(C(F)(F)F)c1 (stereo not drawn) [Compound 54]
- IC50 [7, 9]: 25 µM

SMILES: O=C(O)c1ccc(Nc2nc(-c3cccc(C(F)(F)F)c3)cs2)cc1 [Compound 59]
- CFTR inhibition activity (in words) [7]: weakly active

SMILES: O=C(O)c1cc(Nc2nc(-c3cccc(C(F)(F)F)c3)cs2)ccc1O [Compound 60]
- CFTR inhibition activity (in words) [7]: weakly active

SMILES: O=C(O)c1ccc(Nc2nnc(-c3cccc(C(F)(F)F)c3)s2)cc1 [Compound 64, 4-[(5-(3-Trifluoromethylphenyl)-1,3,4-thiadiazol-2-yl)amino]-benzoic acid]
- IC50 (μM) [7, 9]: Inactive

SMILES: O=C(O)c1ccc(-n2cc(-c3cccc(C(F)(F)F)c3)nn2)cc1 [Compound 68, 4-[4-[3-(trifluoromethyl)phenyl]-1H-1,2,3-triazol-1-yl]-benzoic acid]
- IC50 (μM) [7, 9]: Inactive

SMILES: O=C(O)c1ccc(-n2cc(-c3ccc(C(F)(F)F)cc3)nn2)cc1 [Compound 69]
- IC50 (μM) [7, 9]: Inactive
